Experimental data reported in the EternaBench riboswitch data.

Tested on: MS2 coat protein
Experiment: apparent Kd, MS2 coat protein; higher = weaker binding; RNA-MaP array; FMN 200 µM where present
Method in brief: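 Apparent Kd: the median of filtered binding-curve fits from single clusters. Designs were transcribed on Illumina sequencing-chip clusters by stalled E. coli RNA polymerase and titrated with SNAP-549-labelled MS2 coat protein from 0.7 or 1.5 nM, doubling to 3 µM, in 100 mM Tris-HCl pH 7.5, 80 mM KCl, 4 mM MgCl2, BSA, DTT, yeast tRNA and Tween-20. Each series ran without and then with constant ligand, and green signal was normalised to red-channel RNA signal and control-cluster median Fmax.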

[1] = designed as: OFF switch for flavin mononucleotide, no ligand
[2] = ligand present: flavin mononucleotide, designed as: OFF switch for flavin mononucleotide
[3] = designed as: ON switch for flavin mononucleotide, no ligand
[4] = ligand present: flavin mononucleotide, designed as: ON switch for flavin mononucleotide

## AAGAUGCGGAUAGGAUAUGGAGAGAAAGAAAGACCAGAAGGAUUGGUCAUAUAACAUGAGGAUCACCCAUGUAUAUGUUGUGAA
[1]
  apparent Kd: 19.9 nM
[2]
  apparent Kd: 16.6 nM

## CAAUGGGCGGUAGGAUAUCCGGUGUUUGGCAAAGGAGAAGGACUCACCAUACAUGAGGAUCACCCAUGUGAAGCGGGUCCUCAA
[1]
  apparent Kd: 8.48 nM
[2]
  apparent Kd: 10.1 nM

## CCGGAAAUACAGGAUAUCGUAUCGGAUACGAUACGAGAAGGGUAUACAUGAGGAUCACCCAUGUGUCCUACCGG
[1]
  apparent Kd: 25.1 nM
[2]
  apparent Kd: 32 nM

## AUGAUACAUGAGGAUCACCCAUGUCACCUCACACGAGGAUAUCUGAAUCGAUUAGAUUACGGAGAAGGCGUGGAAA
[3]
  apparent Kd: 66.8 nM
[4]
  apparent Kd: 20.8 nM

## CAUUAAUUGAUUAUUGUAUUUAUACAGGAUAUGUAACAUGAGGAUCACCCAUGUAUACAUGGGAAACAGAAGGGUAUAUAAAGA
[1]
  apparent Kd: 33.7 nM
[2]
  apparent Kd: 29.9 nM

## AUAAAUCAUGUAGGAUAUGCGUGGCGAAGCUAUGCAGAAGGACAUGAGGAUCACCCAUGUUUUUCCGUCUGCGUACAGACGGAA
[1]
  apparent Kd: 308 nM
[2]
  apparent Kd: 147 nM

## CACUGCAUGUAAGGAUAUCGACUGGAUAACAGUCGAGAAGGUACAUGAGGAUCACCCAUGUAAGCAGUGAAUAAUAAUAAUAAU
[1]
  apparent Kd: 13.2 nM
[2]
  apparent Kd: 25.2 nM

## GCUUGGCGAGGAUAUACAUGAGGAUCACCCAUGUGAGAGAAUAAAGUGAGGAAGAAAAGUAGAAGGCGCUGAGG
[1]
  apparent Kd: 54 nM
[2]
  apparent Kd: 271 nM

## AGUAAGAUGCAGAAGGUGUCAGCGAGAGCUGCGACAUGAGGAUCACCCAUGUACCGGUGACGGUACAAGGAUAUGCAUCUUACA
[3]
  apparent Kd: 882 nM
[4]
  apparent Kd: 360 nM

## ACAUGAUCAGGAUAUACAUGAGGAUCACCCAUGUAUUUCAAAAAGGGACUUUCUUAAUGUAGAAGGGAUCUUGU
[1]
  apparent Kd: 14.7 nM
[2]
  apparent Kd: 33.8 nM

## UUCAUUAACAUGAGGAUCACCCAUGUUGGCCAGUCUCACACCAGAAGGCACGUUGAGCACAUCAGUGAGGAUAUGGGUGACAUA
[3]
  apparent Kd: 331 nM
[4]
  apparent Kd: 91 nM

## ACAUACAUUCGAGGAUAUCAGUGAACAUAUUAUUGAGAAGGCGAUAUUAUUUUUAAUCUUAUUUACAUGAGGAUCACCCAUGUU
[3]
  apparent Kd: 22.6 nM
[4]
  apparent Kd: 19.6 nM

## CCACGACCGGAGAAGGCAGUUUGUGGGCCUGUUCCUGUCGGAUACAUGAGGAUCACCCAUGUACCUGAGGAUAUCUGGUCGUAG
[1]
  apparent Kd: 4.99 nM
[2]
  apparent Kd: 5.57 nM

## UCCCGUUGUCAGAAGGCUCCUCGGAACCCGAGGAGAGGAUAUGACACAUGAGGAUCACCCAUGUGCCCGGUCGUGACAAAGGUG
[1]
  apparent Kd: 13.4 nM
[2]
  apparent Kd: 146 nM

## GGAACCGCUCAGAAGGACAUGAGGAUCACCCAUGUAGGAUAUGACUCGGUCUUUACGUGGCGCCCUGCAUCAUCGUUAUCUGCU
[3]
  apparent Kd: 165 nM
[4]
  apparent Kd: 23.1 nM

## AUGCUUUAUGUAGGAUAUGCAUACGGUACGUAUGCAGAAGGACAUGAGGAUCACCCAUGUAAAUUAUUAUUACAUAUCAUACAU
[2]
  apparent Kd: 44 nM

## CUGUGAGGGAUCCAGAAUUACAACAUGAGGAUCACCCAUGUACAGGAUAUAGGGUUGAUAGGCGCCUAGAAGGGUAUGAUCACG
[1]
  apparent Kd: 632 nM
[2]
  apparent Kd: 584 nM

## CUGGUGUGAGGAUAUCAGGACACGCCCGAGGGCGUGUCAAAUGAGAAGGCACAUGAGGAUCACCCAUGUGGGAC
[1]
  apparent Kd: 42.3 nM
[2]
  apparent Kd: 99.6 nM

## GUCAGCUCGUGAGGAUAUACAACGCUGCUUCGGCAGUGUAUUAAGAUCACAUGAGGAUCACCCAUGUAGAAGGCACGAGCUGAU
[1]
  apparent Kd: 15.1 nM
[2]
  apparent Kd: 284 nM

## UCCGAACAUGAGGAUCACCCAUGUCUAAUACGUCAAGGAUAUGGGCGCGGAGAACCGCAACCAGAAGGUGAGAAAU
[3]
  apparent Kd: 507 nM
[4]
  apparent Kd: 89.4 nM

## AGACGGAGCUGAGGAUAUAACAUGAGGAUCACCCAUGUAAGUCUCCAGGAAACUGGAGACAAAUGUUAGAAGGCAGCUCCGUCA
[1]
  apparent Kd: 39.8 nM
[2]
  apparent Kd: 51.2 nM

## GUAGCAACAUGAGGAUCACCCAUGUAGGAUAUCGCUAUUGUAAUCAUGAAACAUGAUUACAAUAGCGAGAAGGACAUAUGCUAG
[1]
  apparent Kd: 14.9 nM
[2]
  apparent Kd: 12.8 nM

## AUAAAGUGAGGAUAUCCAAUAUAUGACAUGAGGAUCACCCAUGUUUCCACUCGUACCUCCGGAGAAGGCACAUUUU
[1]
  apparent Kd: 32.1 nM
[2]
  apparent Kd: 20.2 nM

## UGGUUUGGGCUAGAUGCACAGACAUGAGGAUCACCCAUGUCUGAGGAUAUGCGUCAACAUAGGCAGCAGAAGGCAGACACUCGC
[1]
  apparent Kd: 15 nM
[2]
  apparent Kd: 22.2 nM

## AUCCUACAUGAGGAUCACCCAUGUGACGCCUCGAUAGGAUAUGCGUGUGCCUUGGCGCAUGCAGAAGGAUUGUAGC
[3]
  apparent Kd: 43.6 nM
[4]
  apparent Kd: 237 nM

## CUAGUACAUGAGGAUCACCCAUGUCAGGAUAUUGGAUAUGCCUUGGAAUACGUGUUUACAAGAAGGGACUAUAG
[1]
  apparent Kd: 18.7 nM
[2]
  apparent Kd: 19.2 nM

## GCACGAGACUAAGGAUAUGGAGUAUCUACAUUAAACAUGAGGAUCACCCAUGUAGGGAGUAUGAUUCAGAAGGUAGAGACGUGC
[3]
  apparent Kd: 157 nM
[4]
  apparent Kd: 37.3 nM

## ACCUCACACGUCAGGAUAUGCCUGCGGAUAUGCGGGUAGAAGGGACAUGAGGAUCACCCAUGUCUUUCGUGAUU
[1]
  apparent Kd: 15.8 nM
[2]
  apparent Kd: 21.1 nM
